Screening results from PubChem.
NPY-Y2 antag – NPY-Y2 receptor antagonists, primary screen, cell-based; 0.99% of 140,000 active; inhibition, % at 2.7 µM; NPY-Y2 expressing cells, antagonist mode; Neuropeptide Y receptor type 2 (Homo sapiens), P49146; in the data active = inhibition above about 17%;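 note: 0% = vehicle with agonist challenge and 100% = reference antagonist with challenge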
KCC2 mod – KCC2 cotransporter modulators, thallium flux, primary screen, cell-based, HEK293 KCC2, FluoZin-2 fluorescence, MLSMR | B-score of Tl+ flux slope (higher = more flux/activation; lower = inhibition) at 10 µM | 2.2% of 190,000 active | KCC2 cells, thallium flux FluoZin-2 fluorescence;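 active = thallium flux slope and its plate-corrected score both differing from the plate sample mean at a set confidence after two filtering rounds, in either direction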;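 note: slope of fluorescence scaled to starting intensity during 10 to 20 s after thallium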
NPY1 pot ag – NPY-Y1 receptor potentiators or agonists, primary screen, cell-based. Neuropeptide Y receptor type 1 (Homo sapiens), P25929. NPY-Y1 expressing cells, potentiator/agonist activation. activation, % at 3.6 µM. 0.37% of 220,000 active. AID 1304, 2008; in the data active = activation above about 33%, passing the limit was not always enough;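 note: cells stimulated with NPY at EC10 then isoproterenol at EC100; 0% = low agonist plus stimulus and 100% = saturating agonist plus stimulus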
Furin inhibitor – human furin inhibitors, primary screen, biochemical, fluorescence intensity; P09958; purified furin, fluorogenic substrate cleavage; inhibition, % at 20 µM or 30 µM; 0.061% of 220,000 active; in the data active = inhibition above about 25%
Target sequence (P09958 108-714 limits assumed): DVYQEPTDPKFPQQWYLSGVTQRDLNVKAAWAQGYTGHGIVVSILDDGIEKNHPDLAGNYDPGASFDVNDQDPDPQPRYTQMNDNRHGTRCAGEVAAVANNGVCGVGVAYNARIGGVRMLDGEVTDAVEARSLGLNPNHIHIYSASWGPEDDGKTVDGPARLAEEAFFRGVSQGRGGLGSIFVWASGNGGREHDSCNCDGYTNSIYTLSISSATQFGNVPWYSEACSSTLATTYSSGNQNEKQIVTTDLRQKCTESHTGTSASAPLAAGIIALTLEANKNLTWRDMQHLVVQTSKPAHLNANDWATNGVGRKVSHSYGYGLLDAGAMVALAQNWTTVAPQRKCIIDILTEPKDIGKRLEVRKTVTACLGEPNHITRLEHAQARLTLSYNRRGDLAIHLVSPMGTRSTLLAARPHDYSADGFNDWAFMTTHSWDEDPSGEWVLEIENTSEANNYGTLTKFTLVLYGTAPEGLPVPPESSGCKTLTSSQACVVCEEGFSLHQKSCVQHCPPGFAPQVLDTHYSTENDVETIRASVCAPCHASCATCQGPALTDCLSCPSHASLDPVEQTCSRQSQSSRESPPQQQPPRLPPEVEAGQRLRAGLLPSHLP
NPY2 pot ag – NPY-Y2 potentiators or agonists, primary screen, cell-based; 0.45% of 220,000 active; Neuropeptide Y receptor type 2 (Homo sapiens), P49146; cells expressing NPY-Y2, potentiator/agonist read-out; activation, % at 3.6 µM; AID 1359, 2008; in the data active = activation above about 27%;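 note: cells stimulated with NPY near EC25 plus isoproterenol at EC100; 0% = vehicle plus submaximal agonist and 100% = vehicle plus saturating agonist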
NPY Y1 blocker – NPY-Y1 receptor antagonists, primary screen, cell-based; Neuropeptide Y receptor type 1 (Homo sapiens), P25929; HEK293-CNG Y1 cells, membrane potential fluorescence; NPY at EC95, then isoproterenol; inhibition, % at 3.6 µM; 1% of 200,000 active;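 active = inhibition above the campaign mean inhibition of all tested compounds plus 3 SD, cut at about 20% in these data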;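 note: 0% = DMSO wells given NPY plus isoproterenol and 100% = isoproterenol alone without NPY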
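Material: HEK293 cells with Y1 receptor plus CNG channel; times: compound incubation 1 h at room temperature, readout 45 min post-stimulation; signal: fluorescence, membrane potential probe; read-out basis: fluorescence ratio normalized to % inhibition between controls; benchmarks: full-block control isoproterenol-only wells, zero-block control NPY plus isoproterenol wells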
NPY-Y1 pot conf – NPY-Y1 potentiators or agonists, confirmation, cell-based; shares compounds with NPY1 pot ag; cell-based NPY-Y1 potentiator/agonist assay; activation, % at 3.6 µM; 20% of 280 active; AID 1546, 2009; in the data active = activation above about 45%;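 note: cells challenged with NPY at its EC10 plus isoproterenol stimulus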
NPY-Y2 counter – NPY-Y2 potentiators or agonists, counter-screen for NPY-Y1 potentiator project, cell-based, fluorescence. shares compounds with NPY1 pot ag. HEK293-CNG cells, membrane-potential fluorescence (FLIPR), 1536-well. activation, % at 3.6 µM. 20% of 280 active. AID 1649, 2009; in the data active = activation above about 33%
NPY-Y1 agonist – NPY-Y1 direct agonists without NPY, confirmation, counter-screen for NPY-Y1 potentiator project, cell-based, fluorescence; HEK293 Y1-CNGC, membrane potential fluorescence, agonist mode; AID 1697, 2009; activation, % at 3.6 µM; 50% of 280 active; shares compounds with NPY1 pot ag;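 active = percent activation above the mean of DMSO-only control wells plus 3 SD of those wells, cut at about 18% in these data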;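 note: cells challenged with isoproterenol plus Ro 20-1724 with no NPY in test wells; Y1 agonism lowers isoproterenol-driven cAMP and reduces probe fluorescence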
NPY-Y2 agonist – NPY-Y2 direct agonists without NPY, counter-screen for NPY-Y1 potentiator project, cell-based, fluorescence | 67% of 280 active | shares compounds with NPY1 pot ag | AID 1698, 2009 | HEK293 Y2-CNGC, membrane potential fluorescence, agonist mode | activation, % at 3.6 µM;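 active = activation above the solvent-only control wells' mean plus 3 SD, cut at about 11% in these data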;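 note: 0% = DMSO with isoproterenol and 100% = 40 nM NPY maximal response; agonism lowers cAMP so well fluorescence drops in active wells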
CNGC inh 2 – CNGC cAMP sensor activity inhibitors, counter-screen for NPY-Y1 potentiator/agonist project, cell-based, HEK293-CNG parental, membrane potential fluorescence, Y1 set; inhibition, % at 3.6 µM; shares compounds with NPY1 pot ag; 42% of 280 active; isoproterenol cAMP;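 active = inhibition above the mean of stimulated solvent-only control wells plus 3 SD, cut at about 22% in these data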;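 note: 0% = isoproterenol-stimulated DMSO wells and 100% = unstimulated DMSO wells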
* marks the source's active call; other numbers are inactive results; . = not tested or not shown. This is a sample that favours compounds with a hit; in the whole collection about 3.7% have one here.

SMILES	NPY-Y2 antag	KCC2 mod	NPY1 pot ag	Furin inhibitor	NPY2 pot ag	NPY Y1 blocker	NPY-Y1 pot conf	NPY-Y2 counter	NPY-Y1 agonist	NPY-Y2 agonist	CNGC inh 2
Cc1c(N/N=C(\C#N)C(=O)c2ccccc2)c(=O)n(-c2ccccc2)n1C	2	0.82	-11	5	1	3	.	.	.	.	.
Fc1cc(NC(=S)NCc2ccc(CNC(=S)Nc3ccc(Cl)c(F)c3)cc2)ccc1Cl	.	1.4	52*	-25	44	.	71*	51*	55*	57*	55*
Clc1ccc(-[n+]2c(-c3cccc(Br)c3)[nH]c3nc4ccccc4nc32)cc1	.	-2.5	51*	-10	7	.	50*	47*	5	36*	6
CCn1c(Sc2ccc([N+](=O)[O-])cn2)nnc1-c1ccco1	.	1.2	-11	-20	-24	-1	.	.	.	.	.
Nc1ccccc1Nc1ccccc1	-1	-0.5	38*	-20	29	-8	28	11	9	10	24*
OC(CNC1CCCC1)COc1ccc(-c2ccccc2)cc1 (stereo unspecified)	.	-0.8	-15	-24	-19	6	.	.	.	.	.
Cc1cc(OCC(O)CN)ccc1Cl (stereo unspecified)	.	-0.028	51*	-26	20	2	12	9	8	18*	5
Cc1c(/C=N/Nc2nc3ccccc3[nH]2)c2ccccc2n1C	.	-0.48	56*	-3	37	.	47*	41*	35*	43*	34*
O=C(Cn1c(=O)sc2ccccc21)OC(CCl)CCl	0	-0.6	44*	-17	24	-9	78*	49*	62*	49*	75*
Cc1oc2ccc(O)c(CN(C)C)c2c1C(=O)c1ccccc1	.	-0.64	47*	-15	14	2	14	21	16	11*	-10
O=C(Nc1ccccc1)Nc1cc(OCC(F)(F)F)cc(OCC(F)(F)F)c1	-2	0.78	46*	-7	24	-4	36	30	11	25*	25*
CC1OC(Nc2ccc(N=Nc3ccccc3)cc2)C(O)C(O)C1O (stereo unspecified)	.	0.049	38*	1	16	-9	33	24	27*	37*	16
O=C(NC1CCCCC1)C(c1ccco1)N(CCc1ccccc1)C(=O)C(F)(F)F (stereo unspecified)	2	-0.88	-22	-9	-25	10	.	.	.	.	.
COc1ccc(Oc2c(Cl)cnn(-c3ccc(Cl)c(Cl)c3)c2=O)cc1	-1	.	82*	-17	20	-5	78*	49*	61*	43*	65*
Cc1nc(C)c(-c2csc(Nc3cccnc3)n2)s1	-7	.	40*	-19	26	-16	51*	41*	53*	52*	41*
Cc1ccc(-c2nnc(N3CC(C)OC(C)C3)c3ccccc23)cc1 (stereo unspecified)	.	-2.7	27	-17	9	1	.	.	.	.	.
O=C(Nc1nc2ccccc2n1CCOc1ccccc1)c1ccco1	11	1.4	-56	-22	-31	9	.	.	.	.	.
Cc1ccc2cc3c(NC(=O)C(C)C)nn(C)c3nc2c1	-1	0.0033	37*	-14	10	2	-3	-4	-2	6	1
C#CC1(NC(=O)NCCCC)CCCCC1	.	.	18	-33	4	0	.	.	.	.	.
Cc1cccc(N(C(=O)Nc2ccc(Cl)cc2)C2=NCC(C)S2)n1 (stereo unspecified)	.	-0.48	37*	-20	-7	-3	2	0	3	12*	8
CCCCC(O)(CCCC)C(=O)NNc1ccccc1	8	1.1	-4	-10	-2	14	.	.	.	.	.
CC(=O)c1ccccc1OCC(O)CN1CCN(CCN2C(=O)c3cccc4cccc(c34)C2=O)CC1 (stereo unspecified)	.	0.34	36*	-5	19	-7	30	27	10	20*	15
CCCC(=O)c1ccc(N2CCN(C(=O)c3ccccc3Br)CC2)c(F)c1	5	-0.12	34*	-6	8	-19	-27	0	-11	-2	-1
CCOc1ccc(C(=O)Nc2ccc(N3CCN(C)CC3)cc2)cc1Br	1	0.36	37*	26*	26	0	28	19	23*	22*	26*
O=C(Cc1ccc(Cl)cc1)Nc1ncc([N+](=O)[O-])s1	.	0.79	36*	-11	11	-3	8	14	14	11*	6
CCCCc1nnc(NC(=O)Cn2cnc3ccccc3c2=O)s1	.	0.61	-27	-8	4	7	.	.	.	.	.
COCCN=c1scc(-c2cccs2)n1/N=C/c1ccc(O)c(O)c1O	0	-1.3	54*	-8	32	-3	32	20	29*	9	20
CC(NC(=S)N1CCN(c2ccccc2)CC1)c1ccccc1 (stereo unspecified)	.	-0.12	27	-26	7	.	.	.	.	.	.
Cc1ccc(Cn2nnc3c(=O)n(CC(=O)OCc4ccccc4)cnc32)cc1	5	-1.8	49*	-7	28	-8	14	6	18*	11*	30*
CC1CCN(C2=C(NS(=O)(=O)c3ccc(Cl)cc3)C(=O)c3ccccc3C2=O)CC1	-11	1.1	44*	-14	19	-17	99*	80*	65*	57*	77*
